Drawing on ChEMBL document CHEMBL3045828, “An efficient method for the purification and characterization of nematicidal azadirachtins A, B, and H, using MPLC and ESIMS” (J Agric Food Chem, 2003), this text covers EC50 and mortality for 3 compounds.

Molecules are shown by their SMILES. Values after ≈ are worked out from the molar mass of the structure shown.

Experiment [1] concerns Athelia rolfsii. Briefly: Fungicidal activity against Athelia rolfsii assessed as mycelial growth inhibition. It counts as functional. The note with it: Agroathelia rolfsii; read-out: ED50 (the source's name). The gist of the method:
(§1)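 Poisoned food technique on potato-dextrose-agar. Fungi kept on PDA slants at 25 °C and subcultured before testing. A stock in acetone (65 mg/4 mL) was diluted into PDA to about 500, 250, 100, 25 and 5 mg/L; acetone was the control. A 5-mm fungal disk was placed centrally, 2 dishes per treatment, 26 (±2) °C until control growth was nearly complete (2-3 days). Colony diameter was measured in three directions, and % and corrected inhibition were calculated.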

Experiment [2] has as its system Athelia rolfsii. Briefly: Fungicidal activity against Athelia rolfsii assessed as mycelial growth inhibition applied as 60% powdery concentrate. It counts as functional. The conditions noted are these: Agroathelia rolfsii; read-out: ED50 (the source's name). The gist of the method:
as §1

The test system of experiment [3] is Athelia rolfsii. The experiment can be described thus: Fungicidal activity against Athelia rolfsii assessed as mycelial growth inhibition applied as 20% powdery concentrate. It counts as functional. The conditions noted are these: Agroathelia rolfsii; read-out: ED50 (the source's name). In short, it runs like this: as §1
Experiment [4] relates to Rhizoctonia solani. Briefly: Fungicidal activity against Rhizoctonia solani assessed as mycelial growth inhibition applied as 90% powdery concentrate. The note with it: read-out: ED50 (the source's name). It counts as functional. In short, it runs like this:
as §1

Experiment [5] concerns Rhizoctonia solani. The experiment can be described thus: Fungicidal activity against Rhizoctonia solani assessed as mycelial growth inhibition applied as 60% powdery concentrate. It counts as functional. The conditions noted are these: read-out: ED50 (the source's name). The gist of the method: as §1
For experiment [6], the system named is Rhizoctonia solani. Briefly: Fungicidal activity against Rhizoctonia solani assessed as mycelial growth inhibition applied as 20% powdery concentrate. It counts as functional. The conditions noted are these: read-out: ED50 (the source's name). In short, it runs like this:
as §1

Experiment [7] deals with Rotylenchulus reniformis. Briefly: Nematicidal activity against fourth-stage juvenile of Rotylenchulus reniformis (reniform nematode) assessed as juvenile immobility applied as 90% powdery concentrate after 72 hr by stereoscopic binocular microscopic analysis. It is filed as functional, organism-based. In short, it runs like this: (§2)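 Juveniles came from a single-egg-mass culture maintained on cowpea in sterilized soil-sand. Exposed in Petri dishes, 3 per treatment, with water plus ethanol as control. Immobility scored by stereomicroscope at 72 h. Revival test: 48 h in distilled water, and revived juveniles were subtracted. Mortality was Abbott-corrected, with LC50 in ppm.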

Experiment [8] has as its system Rotylenchulus reniformis. Briefly: Nematicidal activity against fourth-stage juvenile of Rotylenchulus reniformis (reniform nematode) assessed as juvenile immobility applied as 60% powdery concentrate after 72 hr by stereoscopic binocular microscopic analysis. It is filed as functional, organism-based. The gist of the method: as §2
Experiment [9] relates to Caenorhabditis elegans. Briefly: Nematicidal activity against Caenorhabditis elegans assessed as mortality applied as 20% powdery concentrate after 24 hr. It is filed as functional. The gist of the method: (§3)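 C. elegans grown on NG agar carrying E. coli. 15-20 worms in 48 µL saline per well, 3 wells per treatment, plus 2 µL 50% DMSO with or without test material (200 ppm). Plates covered and kept in a humid chamber. Dead nematodes counted microscopically at 2, 4, 6 and 24 h.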

Experiment [10] has as its system Caenorhabditis elegans. Briefly: Nematicidal activity against Caenorhabditis elegans assessed as mortality at 200 ppm after 24 hr. It counts as functional. In short, it runs like this: as §3
The test system of experiment [11] is Rotylenchulus reniformis. The experiment can be described thus: Nematicidal activity against fourth-stage juvenile of Rotylenchulus reniformis (reniform nematode) assessed as juvenile immobility applied as 20% powdery concentrate after 72 hr by stereoscopic binocular microscopic analysis. It is filed as functional, organism-based. The gist of the method:
as §2

In experiment [12] the test system is Rhizoctonia solani. Briefly: Fungicidal activity against Rhizoctonia solani assessed as mycelial growth inhibition. The note with it: read-out: ED50 (the source's name). It counts as functional. The gist of the method: as §1
Experiment [13] relates to Rotylenchulus reniformis. The experiment can be described thus: Nematicidal activity against fourth-stage juvenile of Rotylenchulus reniformis (reniform nematode) assessed as juvenile immobility after 72 hr by stereoscopic binocular microscopic analysis. It is filed as functional, organism-based. In short, it runs like this:
as §2

A word on the mortality: it is the percentage killed. `C/C=C(\C)C(=O)O[C@H]1C[C@@H](OC(C)=O)[C@@]2(C(=O)OC)CO[C@H]3[C@@H](O)[C@@](C)([C@]45O[C@@]4(C)[C@@H]4C[C@H]5O[C@@H]5OC=C[C@@]54O)[C@H]4[C@]1(CO[C@]4(O)C(=O)OC)[C@@H]32` [AZADIRACHTIN A]: the EC50 in the experiment with Athelia rolfsii [1] was 93.6 µg/mL (≈ 130 µM); in the experiment on Athelia rolfsii [2], 122 µg/mL (≈ 169 µM); with Athelia rolfsii [3], 140 µg/mL (≈ 195 µM); in the experiment on Rhizoctonia solani [4] it was 105 µg/mL (≈ 145 µM); with Rhizoctonia solani [5], 132 µg/mL (≈ 183 µM); in the experiment with Rhizoctonia solani [6] it was 165 µg/mL (≈ 229 µM). Moreover, the EC50 in the experiment on Rotylenchulus reniformis [7] came out at 119.1 ppm; in the experiment with Rotylenchulus reniformis [8], 151.9 ppm; in the experiment with Rotylenchulus reniformis [11] it was 193.9 ppm. Moreover, the mortality with Caenorhabditis elegans [9] was 50%. Besides, the mortality at 200 ppm in the experiment on Caenorhabditis elegans [10] was 56%.
With `C/C=C(\C)C(=O)O[C@@H]1C[C@H](O)[C@]23CO[C@H](C(=O)OC)[C@H]2[C@](C)([C@]24O[C@@]2(C)[C@H]2C[C@@H]4O[C@@H]4OC=C[C@@]42O)[C@H](O)[C@@H]2OC[C@@]1(C(=O)OC)[C@H]23` [AZADIRACHTIN B], the EC50 with Athelia rolfsii [1] was 76.2 µg/mL (≈ 115 µM); in the experiment on Rhizoctonia solani [12], 85.9 µg/mL (≈ 130 µM); with Rotylenchulus reniformis [13], 96.6 ppm. The mortality at 200 ppm with Caenorhabditis elegans [10] came out at 64%.
The matching figures for `C/C=C(\C)C(=O)O[C@H]1C[C@@H](OC(C)=O)[C@@]2(C(=O)OC)CO[C@H]3[C@@H](O)[C@@](C)([C@]45O[C@@]4(C)[C@H]4C[C@@H]5O[C@@H]5OC=C[C@@]54O)[C@@H]4[C@H](O)OC[C@@]14[C@@H]32` [AZADIRACHTIN H]: 43.9 µg/mL (≈ 66.2 µM), 63.7 µg/mL (≈ 96.1 µM), 141.2 ppm and 65%.
